Measurements published in ChEMBL document CHEMBL2413001, “Exploring pyrimidine-substituted curcumin analogues: design, synthesis and effects on EGFR signaling” (Bioorg Med Chem, 2013).
Blank lines part the entries; values can stand above or below the compound they belong to. Activity calls are given as the source filed them. The rule behind the calls is not given here.

Key:
HT-29 [1] = experiment: Cytotoxicity against human HT-29 cells assessed as growth inhibition after 48 hrs by resazurin assay; assay type: functional, cell-based; conditions: for IC50: HT-29, 48 h
How it was run: (§1)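 HCT116 or HT29 seeded at 2000 cells/well, grown 24 h, then given fresh complete McCoy's 5A (5% FBS, 0.1% DMSO final) containing serial compound concentrations for 48 h. Resazurin was added for 16 h and fluorescence read at ex 544/em 595 nm as a measure of living cells. IC50 was calculated by the Logit approach; values are mean ± SD.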

HCT-116 [2] = experiment: Cytotoxicity against human HCT116 cells assessed as growth inhibition after 48 hrs by resazurin assay; assay type: functional, cell-based; conditions: for IC50: HCT-116, 48 h; how it was run: as §1
HCT-116 [3] = experiment: Induction of apoptosis in human HCT116 cells assessed as ratio of Bax to Bcl-2 expression at 20 uM after 72 hrs by Western blot analysis relative to control; assay type: functional
How it was run: (§2)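 HCT116 only, seeded at 8 × 10⁴ cells/ml in 15 cm dishes for 24 h, then treated for 72 h at 20 µM or at 5, 10 and 20 µM. Lysed in Triton lysis buffer (pH 7.5) with inhibitors, sonicated, and protein assayed by BCA. Western blots were developed by ECL. Band intensities were normalized to β-actin, as means of three independent experiments; the Bax/Bcl-2 ratio was expressed relative to untreated control.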

HCT-116 [4] = experiment: Induction of apoptosis in human HCT116 cells assessed as increase in Bax expression at 20 uM after 72 hrs by Western blot analysis; assay type: functional, cell-based; how it was run: as §2
HCT-116 [5] = experiment: Induction of apoptosis in human HCT116 cells assessed as reduction in Bcl-2 expression at 20 uM after 72 hrs by Western blot analysis; assay type: functional, cell-based; how it was run: as §2
HCT-116 [6] = experiment: Induction of apoptosis in human HCT116 cells assessed as effect on HSP-70 expression at 20 uM after 72 hrs by Western blot analysis; assay type: functional, cell-based; how it was run: as §2
HCT-116 [7] = experiment: Induction of apoptosis in human HCT116 cells assessed as effect on HSP-90 expression at 20 uM after 72 hrs by Western blot analysis; assay type: functional, cell-based; how it was run: as §2
HCT-116 [8] = experiment: Induction of apoptosis in human HCT116 cells assessed as PARP cleavage at 20 uM after 72 hrs by Western blot analysis; assay type: functional, cell-based; how it was run: as §2
HCT-116 [9] = experiment: Induction of apoptosis in human HCT116 cells assessed as caspase-3 activation at 20 uM after 72 hrs by Western blot analysis; assay type: functional, cell-based; how it was run: as §2
[10] = target: Epidermal growth factor receptor (Homo sapiens) (UniProt P00533); experiment: Inhibition of EGFR signaling in human HCT116 cells assessed as effect on CDK2 expression at 20 uM after 24 hrs by Western blot analysis; assay type: cell-based; conditions: HCT-116
[11] = target: Epidermal growth factor receptor (Homo sapiens) (UniProt P00533); experiment: Inhibition of EGFR signaling in human HCT116 cells assessed as effect on CDK4 expression at 20 uM after 24 hrs by Western blot analysis; assay type: cell-based; conditions: HCT-116
[12] = target: Epidermal growth factor receptor (Homo sapiens) (UniProt P00533); experiment: Inhibition of EGFR signaling in human HCT116 cells assessed as inhibition of Rb expression at 20 uM after 24 hrs by Western blot analysis; assay type: cell-based; conditions: HCT-116
[13] = target: Epidermal growth factor receptor (Homo sapiens) (UniProt P00533); experiment: Inhibition of EGFR signaling in human HCT116 cells assessed as inhibition of cyclin E1 expression at 20 uM after 24 hrs by Western blot analysis; assay type: cell-based; conditions: HCT-116
[14] = target: Epidermal growth factor receptor (Homo sapiens) (UniProt P00533); experiment: Inhibition of EGFR signaling in human HCT116 cells assessed as inhibition of cyclin D1 expression at 20 uM after 24 hrs by Western blot analysis; assay type: cell-based; conditions: HCT-116
[15] = target: Epidermal growth factor receptor (Homo sapiens) (UniProt P00533); experiment: Inhibition of EGFR signaling in human HCT116 cells assessed as induction of p21 WAF-1/CIP-1 expression at 20 uM after 24 hrs by Western blot analysis relative to control; assay type: cell-based; conditions: HCT-116
HT-29 [16] = experiment: Cell cycle arrest in human HT-29 cells assessed as increase in G2/M population at 20 uM after 24 hrs by flow cytometry relative to control; assay type: functional
How it was run: (§3)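 HCT116 or HT29 cells seeded at 4 × 10⁴ cells/ml in 6-well plates and left 24 h to attach, then exposed for 24 h in complete McCoy's 5A (5% FBS) with 0.1% DMSO final, at 5, 10 or 20 µM. Floating and trypsinized cells were pooled, PBS-washed, fixed overnight in 70% ethanol at 4 °C and stained with PI/RNase for 15 min at room temperature. Flow DNA content gave G0/G1, S and G2/M fractions as fold of control, from three independent assays.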

HCT-116 [17] = experiment: Cell cycle arrest in human HCT116 cells assessed as increase in G2/M population at 20 uM after 24 hrs by flow cytometry relative to control; assay type: functional; how it was run: as §3
HCT-116 [18] = experiment: Inhibition of EGFR protein expression in human HCT116 cells at 20 uM after 72 hrs by Western blot analysis; assay type: functional, cell-based
How it was run: (§4)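 HCT116 or HT29 seeded at 8 × 10⁴ cells/ml in 15 cm dishes for 24 h, then treated for 72 h at 20 µM or at 5, 10 and 20 µM. Whole-cell lysates were made in Tris-HCl/NaCl/Triton buffer with phosphatase and protease inhibitors (pH 7.5), sonicated and cleared at 10,000g; protein was measured by BCA. Blots were blocked in 5% milk/TBST and developed by ECL. P-EGFR(Tyr1068) and total EGFR bands were normalized to β-tubulin, as means of three experiments.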

HT-29 [19] = experiment: Inhibition of EGFR protein expression in human HT-29 cells at 20 uM after 72 hrs by Western blot analysis; assay type: functional, cell-based; how it was run: as §4
[20] = target: Epidermal growth factor receptor (Homo sapiens) (UniProt P00533); experiment: Inhibition of EGFR phosphorylation at Tyr1068 residue in human HCT116 cells at 20 uM after 72 hrs by Western blot analysis; assay type: cell-based; conditions: HCT-116; how it was run: as §4
[21] = target: Epidermal growth factor receptor (Homo sapiens) (UniProt P00533); experiment: Inhibition of EGFR phosphorylation at Tyr1068 residue in human HT-29 cells at 20 uM after 72 hrs by Western blot analysis; assay type: cell-based; how it was run: as §4

Sequence of Epidermal growth factor receptor (Homo sapiens) (P00533 whole entry): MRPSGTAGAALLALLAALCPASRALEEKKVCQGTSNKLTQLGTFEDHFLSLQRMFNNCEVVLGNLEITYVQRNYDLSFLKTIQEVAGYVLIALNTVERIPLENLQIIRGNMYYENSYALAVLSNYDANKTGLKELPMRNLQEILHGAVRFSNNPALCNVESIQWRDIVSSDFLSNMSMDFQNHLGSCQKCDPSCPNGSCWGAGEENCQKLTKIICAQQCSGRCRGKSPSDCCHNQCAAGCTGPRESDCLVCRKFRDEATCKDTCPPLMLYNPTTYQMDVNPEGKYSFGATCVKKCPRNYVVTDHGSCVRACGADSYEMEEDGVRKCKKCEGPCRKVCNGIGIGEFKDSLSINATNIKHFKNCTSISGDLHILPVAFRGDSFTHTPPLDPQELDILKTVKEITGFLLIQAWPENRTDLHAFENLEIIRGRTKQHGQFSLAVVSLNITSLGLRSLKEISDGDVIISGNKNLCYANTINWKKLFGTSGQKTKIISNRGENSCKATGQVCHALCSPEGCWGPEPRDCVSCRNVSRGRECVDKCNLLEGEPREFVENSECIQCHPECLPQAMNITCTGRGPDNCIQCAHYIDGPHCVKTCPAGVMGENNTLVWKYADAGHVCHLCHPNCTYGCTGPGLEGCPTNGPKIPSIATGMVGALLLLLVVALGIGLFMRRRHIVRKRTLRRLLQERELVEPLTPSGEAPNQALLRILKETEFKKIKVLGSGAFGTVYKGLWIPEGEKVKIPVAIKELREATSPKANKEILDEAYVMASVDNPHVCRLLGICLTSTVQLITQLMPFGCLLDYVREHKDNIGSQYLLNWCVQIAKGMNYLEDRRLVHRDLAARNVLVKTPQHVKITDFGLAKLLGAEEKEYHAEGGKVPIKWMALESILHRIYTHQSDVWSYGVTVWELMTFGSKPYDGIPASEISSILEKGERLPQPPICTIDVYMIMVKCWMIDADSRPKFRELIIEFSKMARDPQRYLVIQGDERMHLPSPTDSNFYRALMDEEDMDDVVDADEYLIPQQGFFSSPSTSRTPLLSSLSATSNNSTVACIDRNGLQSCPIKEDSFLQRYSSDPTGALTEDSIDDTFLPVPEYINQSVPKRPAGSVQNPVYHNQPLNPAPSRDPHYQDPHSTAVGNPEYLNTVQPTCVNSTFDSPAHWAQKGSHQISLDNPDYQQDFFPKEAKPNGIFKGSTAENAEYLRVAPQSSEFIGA

SMILES: CCCNc1nc(/C=C/c2cc(OC)c(OC)c(OC)c2)cc(/C=C/c2cc(OC)c(OC)c(OC)c2)n1
IC50 (HT-29 [1]): > 100 µM | growth inhibition (GI) (HCT-116 [2]): Dose-dependent effect | IC50 (HCT-116 [2]): 21.9 µM

inhibition [10]: inactive | inhibition [11]: inactive | inhibition [12]: inactive | inhibition [13]: inactive | inhibition [14]: inactive | fold change (FC) [15]: 20 | inhibition [20]: inactive | inhibition [21]: inactive
SMILES: CCNc1nc(/C=C/c2ccc(OC)c(OC)c2)cc(/C=C/c2ccc(OC)c(OC)c2)n1
Ratio (HCT-116 [3]): 1.57 | Activity (HCT-116 [4]): Active | Activity (HCT-116 [5]): Active | Activity (HCT-116 [6]): inactive | Activity (HCT-116 [7]): inactive | Activity (HCT-116 [8]): inactive | Activity (HCT-116 [9]): inactive | fold change (FC) (HT-29 [16]): 1.1 | fold change (FC) (HCT-116 [17]): 1.03 | inhibition (HCT-116 [18]): inactive | inhibition (HT-29 [19]): inactive | growth inhibition (GI) (HT-29 [1]): Dose-dependent effect | IC50 (HT-29 [1]): 38.5 µM | growth inhibition (GI) (HCT-116 [2]): Dose-dependent effect | IC50 (HCT-116 [2]): 46.4 µM

SMILES: CCCNc1nc(/C=C/c2ccc(OC)c(OC)c2)cc(/C=C/c2ccc(OC)c(OC)c2)n1
growth inhibition (GI) (HT-29 [1]): Dose-dependent effect | IC50 (HT-29 [1]): > 100 µM | growth inhibition (GI) (HCT-116 [2]): Dose-dependent effect | IC50 (HCT-116 [2]): 28 µM
